Legend:
[1] = molecular target: Sodium-dependent serotonin transporter (Homo sapiens, UniProt P31645); test: Binding affinity to human SERT
[2] = molecular target: Histamine H3 receptor (Homo sapiens, UniProt Q9Y5N1); test: Binding affinity to human histamine H3 receptor
Method in brief: (§1)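 Means of at least three independent experiments, each run in triplicate; standard error of the mean reported.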

[3] = molecular target: Sodium-dependent serotonin transporter (Rattus norvegicus, UniProt P31652); test: Binding affinity to rat SERT; method in brief: as §1
[4] = Drug level in mouse brain at 10 mg/kg, ip after 1 hr; format: ADME, organism-based; parameters: dose 10 mg/kg, route intraperitoneal; conditions: read-out: Drug uptake
Method in brief: (§2)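 Mice given a single 10 mg/kg intraperitoneal dose. Brain drug concentration measured at 1 h and at 24 h post-dose, n = 3.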

[5] = tested on: Mus musculus; test: Effect on 5-HTP-induced head twitch in mouse at 10 mg/kg, ip after 1 hr relative to control; format: functional; conditions: route intraperitoneal
Method in brief: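 5-HTP-induced head-twitch model in mice. Test agent given at 10 mg/kg intraperitoneally, n = 4 per compound. Head twitches scored at 1 h and 24 h post-dose and expressed as percent of the control response.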

[6] = Drug level in mouse brain at 10 mg/kg, ip after 24 hrs; format: ADME, organism-based; parameters: dose 10 mg/kg, route intraperitoneal; conditions: read-out: Drug uptake; method in brief: as §2

Sequence of Sodium-dependent serotonin transporter (Rattus norvegicus, UniProt P31652) (P31652 whole entry): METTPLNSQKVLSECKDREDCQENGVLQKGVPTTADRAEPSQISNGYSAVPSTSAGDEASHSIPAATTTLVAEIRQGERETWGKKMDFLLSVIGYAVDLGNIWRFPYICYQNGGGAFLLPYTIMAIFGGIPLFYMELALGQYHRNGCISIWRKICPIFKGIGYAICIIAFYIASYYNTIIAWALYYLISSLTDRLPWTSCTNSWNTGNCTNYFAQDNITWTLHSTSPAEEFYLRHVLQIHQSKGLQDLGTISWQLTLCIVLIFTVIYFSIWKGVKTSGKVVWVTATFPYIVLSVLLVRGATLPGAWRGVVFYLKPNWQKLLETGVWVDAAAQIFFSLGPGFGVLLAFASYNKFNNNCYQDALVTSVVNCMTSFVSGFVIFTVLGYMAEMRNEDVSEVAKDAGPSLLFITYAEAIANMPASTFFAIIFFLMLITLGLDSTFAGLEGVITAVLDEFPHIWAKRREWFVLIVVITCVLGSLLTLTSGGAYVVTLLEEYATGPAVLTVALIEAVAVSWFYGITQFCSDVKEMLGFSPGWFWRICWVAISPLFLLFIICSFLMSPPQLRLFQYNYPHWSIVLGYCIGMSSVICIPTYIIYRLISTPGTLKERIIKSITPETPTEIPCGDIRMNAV
Sequence of Histamine H3 receptor (Q9Y5N1 whole entry): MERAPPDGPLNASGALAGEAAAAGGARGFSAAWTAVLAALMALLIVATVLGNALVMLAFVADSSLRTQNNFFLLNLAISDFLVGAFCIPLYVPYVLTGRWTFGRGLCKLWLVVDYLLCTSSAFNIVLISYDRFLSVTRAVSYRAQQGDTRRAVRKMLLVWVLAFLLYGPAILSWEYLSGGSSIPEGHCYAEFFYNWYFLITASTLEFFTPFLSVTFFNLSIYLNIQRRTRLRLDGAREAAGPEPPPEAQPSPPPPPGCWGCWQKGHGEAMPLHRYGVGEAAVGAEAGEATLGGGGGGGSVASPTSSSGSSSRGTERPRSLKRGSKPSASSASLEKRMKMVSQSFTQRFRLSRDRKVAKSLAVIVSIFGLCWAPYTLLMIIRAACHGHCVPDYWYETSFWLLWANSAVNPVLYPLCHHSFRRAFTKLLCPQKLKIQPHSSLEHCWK
Sequence of Sodium-dependent serotonin transporter (Homo sapiens, UniProt P31645) (P31645 whole entry): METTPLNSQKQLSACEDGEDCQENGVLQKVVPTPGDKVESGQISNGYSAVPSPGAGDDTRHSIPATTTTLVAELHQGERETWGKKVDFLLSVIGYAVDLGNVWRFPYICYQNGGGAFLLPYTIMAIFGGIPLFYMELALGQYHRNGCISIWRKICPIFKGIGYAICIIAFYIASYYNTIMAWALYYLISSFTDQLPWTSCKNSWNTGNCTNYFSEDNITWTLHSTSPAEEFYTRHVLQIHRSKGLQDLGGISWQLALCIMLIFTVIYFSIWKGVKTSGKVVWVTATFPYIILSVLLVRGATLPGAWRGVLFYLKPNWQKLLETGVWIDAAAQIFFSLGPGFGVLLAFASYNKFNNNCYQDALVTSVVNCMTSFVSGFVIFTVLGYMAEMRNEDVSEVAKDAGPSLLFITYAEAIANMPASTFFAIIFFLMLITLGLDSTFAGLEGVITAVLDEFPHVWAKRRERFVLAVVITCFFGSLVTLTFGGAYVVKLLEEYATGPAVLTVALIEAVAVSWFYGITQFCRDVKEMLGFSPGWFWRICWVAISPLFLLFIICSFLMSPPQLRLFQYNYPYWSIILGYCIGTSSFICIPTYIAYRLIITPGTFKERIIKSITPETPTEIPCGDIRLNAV

Ki [1]	Ki [2]	Ki [3]	concentration at 1 h [4]	concentration at 24 h [6]	Structure (SMILES)	Activity [5]
33 nM	1440 nM	25 nM	–	–	COc1ccc(C2CN(C)Cc3cc(OCCCN4CCN(c5ccc(C(F)(F)F)cc5)CC4)ccc32)cc1 (centres undefined)	–
8.8 nM	2610 nM	8.4 nM	–	–	COc1ccc(C2CN(C)Cc3cc(OCCCN4CCN(C(=O)c5cccn5C)CC4)ccc32)cc1 (centres undefined)	–
42 nM	267 nM	15 nM	–	–	COc1ccc(C2CN(C)Cc3cc(OCCCN4CCN(C(C)=O)CC4)ccc32)cc1 (centres undefined)	–
15 nM	509 nM	15 nM	–	–	COc1ccc(C2CN(C)Cc3cc(OCCCN4CCN(C(=O)C(C)C)CC4)ccc32)cc1 (centres undefined)	–
19.3 nM	38 nM	3 nM	–	–	COc1ccc(C2CN(C)Cc3cc(OCCCNC4CC4)ccc32)cc1 (centres undefined)	–
9.7 nM	7.4 nM	7.6 nM	–	–	COc1ccc(C2CN(C)Cc3cc(OCCCN(C4CC4)C4CC4)ccc32)cc1 (centres undefined)	–
6.5 nM	3.8 nM	4.8 nM	12.5 µM	< 1 µM	COc1ccc(C2CN(C)Cc3cc(OCCCN4CCOCC4)ccc32)cc1 (centres undefined)	>500%
2.9 nM	–	1.6 nM	6.1 µM	2.5 µM	COc1ccc(C2CN(C)Cc3cc(OCCCN4CCC(F)CC4)ccc32)cc1 (centres undefined)	>500%
8.2 nM	–	10 nM	–	–	COc1ccc(C2CN(C)Cc3cc(OCCCN4CCCC(F)(F)C4)ccc32)cc1 (centres undefined)	–
3.2 nM	9.5 nM	2 nM	–	–	COc1ccc(C2CN(C)Cc3cc(OCCCN4CCC(CO)CC4)ccc32)cc1 (centres undefined)	–
14 nM	40 nM	19 nM	–	–	COc1ccc(C2CN(C)Cc3cc(OCCCN4CCC(C(F)(F)F)CC4)ccc32)cc1 (centres undefined)	–
12 nM	106 nM	6.3 nM	–	–	COc1ccc(C2CN(C)Cc3cc(OCCCN4CCS(=O)(=O)CC4)ccc32)cc1 (centres undefined)	–
4.8 nM	–	1 nM	–	–	COc1ccc(C2CN(C)Cc3cc(OCCCN4CCC4)ccc32)cc1 (centres undefined)	–
7.3 nM	9.5 nM	8 nM	–	–	COc1ccc(C2CN(C)Cc3cc(OCCCN4CCC(F)(F)C4)ccc32)cc1 (centres undefined)	–
7.2 nM	1110 nM	5.7 nM	–	–	COc1ccc(C2CN(C)Cc3cc(OCCCN4CCN(c5ccccc5O)CC4)ccc32)cc1 (centres undefined)	–
4 nM	3.3 nM	5.3 nM	–	–	COc1ccc(C2CN(C)Cc3cc(OCCCN4CCN(c5ccncc5)CC4)ccc32)cc1 (centres undefined)	–
18 nM	30 nM	10 nM	–	–	COc1ccc(C2CN(C)Cc3cc(OCCCN4CCN(C5CC5)CC4)ccc32)cc1 (centres undefined)	–
1.8 nM	9.7 nM	1.3 nM	–	–	COc1ccc(C2CN(C)Cc3cc(OCCCN4CCN(C(C)C)CC4)ccc32)cc1 (centres undefined)	–
3.8 nM	11 nM	1.2 nM	–	–	COc1ccc(C2CN(C)Cc3cc(OCCCN4CCC(O)CC4)ccc32)cc1 (centres undefined)	–
5.3 nM	7.4 nM	5.3 nM	–	–	COc1ccc(C2CN(C)Cc3cc(OCCCN4CCC(C#N)CC4)ccc32)cc1 (centres undefined)	–
8 nM	144 nM	3.3 nM	–	–	COc1ccc(C2CN(C)Cc3cc(OCCCN4CCN(c5ccc(C#N)cc5)CC4)ccc32)cc1 (centres undefined)	–
6.5 nM	8.7 nM	5.7 nM	–	–	COc1ccc(C2CN(C)Cc3cc(OCCCN4CCC(F)(F)CC4)ccc32)cc1 (centres undefined)	–
–	12 nM	1.5 nM	–	–	CCN1CCN(CCCOc2ccc3c(c2)CN(C)CC3c2ccc(OC)cc2)CC1 (centres undefined)	–
2.9 nM	69 nM	–	–	–	COc1ccc(C2CN(C)Cc3cc(OCCCN4CC(F)(F)C4)ccc32)cc1 (centres undefined)	–
3.4 nM	47 nM	0.73 nM	–	–	CCNCCCOc1ccc2c(c1)CN(C)CC2c1ccc(OC)cc1 (centres undefined)	–
5.3 nM	268 nM	2.7 nM	–	–	COc1ccc(C2CN(C)Cc3cc(OCCCN4CCN(c5nccs5)CC4)ccc32)cc1 (centres undefined)	–
–	1.7 nM	2.2 nM	–	–	CCN(CC)CCCOc1ccc2c(c1)CN(C)CC2c1ccc(OC)cc1 (centres undefined)	–
19 nM	2840 nM	21 nM	–	–	COc1ccc(C2CN(C)Cc3cc(OCCCN4CCN(C(=O)c5ccncc5)CC4)ccc32)cc1 (centres undefined)	–

Reference: ChEMBL document CHEMBL1146292, “Dual serotonin transporter/histamine H3 ligands: Optimization of the H3 pharmacophore” (Bioorg Med Chem Lett, 2007)
